# Publication PMC7729387 (Journal of Antimicrobial Chemotherapy, 2020)
# Like-named read-outs stand apart in the source and are kept apart here.
# What was measured:
# [1] = system: A/WSN/33 (H1N1) strain; assay: PK/PD analysis, linear model; type: in vivo, influenza A(H1N1) virus (BALB/c mice); conditions: y = virus titre (log10 TCID50/mL)
# [2] = PK of baloxavir acid after oral baloxavir marboxil in A/WSN/33-infected mice; type: in vivo, BALB/c mice
# Method in brief: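 A/WSN/33-infected BALB/c mice each received a single oral dose of the prodrug at 0.5, 1.5, 5, 15 or 50 mg/kg. Blood was taken at 0.5–12 h, three mice per dose per timepoint. Plasma active acid and prodrug were measured by LC-MS/MS.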
# [3] = system: A/WSN/33 (H1N1) strain; assay: PK/PD analysis, sigmoid Emax model; type: in vivo, influenza A(H1N1) virus (BALB/c mice); conditions: for E max (estimate) / E 0 (estimate): y = virus titre (log10 TCID50/mL)
# Method in brief: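 A/WSN/33-infected BALB/c mice were dosed subcutaneously from day 5 at 0.0625–8 mg/kg q24h, q12h or q6h for 1 day, five per group, in Tween 80/copolymer carbonate vehicle at pH ~9. Lung titres were read 24 h later by MDCK TCID50. PK parameters came from mean plasma levels after single 0.125–8 mg/kg doses, scaled for 0.0625–4 mg/kg. A sigmoid Emax model was fitted to individual-mouse titres and judged by adjusted R².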
# [4] = system: A/WSN/33 (H1N1) strain; type: in vivo, influenza A(H1N1) virus (BALB/c mice)
# [5] = system: type A and type B virus strains; conditions: plaque-reduction assay; cited from earlier work
# [6] = humans; single-dose oral baloxavir marboxil; cited from earlier work
# [7] = PK of baloxavir acid after subcutaneous baloxavir acid in A/WSN/33-infected mice; type: in vivo, BALB/c mice; conditions: sc baloxavir acid 0.125, 0.5, 2 and 8 mg/kg
# [8] = system: type A and type B virus strains; conditions: cited from earlier work
# [9] = system: B/Hong Kong/5/72; type: in vivo, influenza type B virus (BALB/c mice); conditions: oral 15 mg/kg twice daily
# [10] = system: A/Hong Kong/8/68 (H3N2); type: in vivo, influenza A(H3N2) virus (BALB/c mice); conditions: oral 15 mg/kg twice daily
# [11] = system: influenza virus; conditions: cited from earlier work
# [12] = system: influenza A virus; conditions: 10 mg/kg, q24h daily, nude mice; cited from earlier work
# [13] = system: A/Osaka/129/2009 (H1N1pdm09); parameters: species or system influenza A(H1N1)pdm09 virus (BALB/c mice); conditions: mouse, in vivo, po, 5 mg/kg
# [14] = BXA in plasma, oral BXM 0.5 mg/kg
# [15] = BXA in plasma, oral BXM 1.5 mg/kg
# [16] = BXA in plasma, oral BXM 5 mg/kg
# [17] = BXA in plasma, oral BXM 15 mg/kg
# [18] = BXA in plasma, oral BXM 50 mg/kg
# [19] = […], 24 h after initial dosing, 15 mg/kg
# [20] = 24 h after single-dose oral treatment, patients with uncomplicated influenza, ref Phase 3 baloxavir marboxil studies
structure (smiles),measurement,setting,value
O=C1c2c(O)c(=O)ccn2N([C@@H]2c3ccccc3SCc3c2ccc(F)c3F)[C@@H]2COCCN12 [baloxavir acid],E 0 (estimate),[1]; x = T >2 (h),5.141
same,E 0 (estimate),[1]; x = T >10 (h),4.095
same,E 0 (estimate),[1]; x = T >50 (h),3.569
same,plasma exposure versus dose,[2]; BXA in plasma after oral baloxavir marboxil 0.5–50 mg/kg,increased dose proportionally up to 15 mg/kg
same,AUC0–12,[2]; [14],22.0 ng·h/mL
same,AUC0–∞,[2]; [14],22.7 ng·h/mL
same,C max,[2]; [14],5.05 ng/mL
same,T max,[2]; [14],1.00 h
same,"t ½,z","[2]; BXA in plasma, oral BXM 0.5 mg/kg, t½,4–10 h",2.24 h
same,AUC0–12,[2]; [15],62.6 ng·h/mL
same,AUC0–∞,[2]; [15],66.1 ng·h/mL
same,C max,[2]; [15],14.3 ng/mL
same,T max,[2]; [15],1.00 h
same,"t ½,z","[2]; BXA in plasma, oral BXM 1.5 mg/kg, t½,6–12 h",2.56 h
same,AUC0–12,[2]; [16],242 ng·h/mL
same,AUC0–∞,[2]; [16],252 ng·h/mL
same,C max,[2]; [16],45.7 ng/mL
same,T max,[2]; [16],0.500 h
same,"t ½,z","[2]; BXA in plasma, oral BXM 5 mg/kg, t½,6–12 h",2.45 h
same,AUC0–12,[2]; [17],648 ng·h/mL
same,AUC0–∞,[2]; [17],670 ng·h/mL
same,C max,[2]; [17],175 ng/mL
same,T max,[2]; [17],0.500 h
same,"t ½,z","[2]; BXA in plasma, oral BXM 15 mg/kg, t½,6–12 h",2.26 h
same,AUC0–12,[2]; [18],1580 ng·h/mL
same,AUC0–∞,[2]; [18],1690 ng·h/mL
same,C max,[2]; [18],284 ng/mL
same,T max,[2]; [18],2.00 h
same,"t ½,z","[2]; BXA in plasma, oral BXM 50 mg/kg, t½,6–12 h",3.14 h
same,"t½,z (half-life in mouse plasma)","[2]; BXA in plasma, oral baloxavir marboxil 0.5–50 mg/kg, range over doses",2.24 to 3.14 h
same,E max (estimate),[3]; x = AUC0–24 (ng·h/mL),1.091
same,EC50 (estimate),[3]; x = C 24,4.767 ng/mL
same,E 0 (estimate),[3]; x = C 24 (ng/mL),3.928
same,E max (estimate),[3]; x = C 24 (ng/mL),1.499
same,EC50 (estimate),[3]; x = C max,42.528 ng/mL
same,E 0 (estimate),[3]; x = C max (ng/mL),3.806
same,E max (estimate),[3]; x = C max (ng/mL),1.022
same,EC50 (estimate),[3]; x = C τ,4.108 ng/mL
same,E 0 (estimate),[3]; x = C τ (ng/mL),3.958
same,E max (estimate),[3]; x = C τ (ng/mL),1.554
same,E 0 (estimate),[3]; x = T >50 (h),3.588
same,E max (estimate),[3]; x = T >50 (h),1.913
same,"virus titres versus vehicle or oseltamivir phosphate 5 eq mg/kg, q12h","[4]; […], 24 h post-treatment initiation, all groups",numerically lower
same,"inhibitory values, type A more potent than type B virus strains",[5],6- to 12 fold
same,half-life in plasma compared with that in mice,[6],> 10 fold
same,plasma concentration versus dose,[7],increased dose proportionally from 0.125 to 8 mg/kg
same,"inhibitory values, type A more potent than type B virus strains",[8],4- to 5 fold
COC(=O)OCOc1c2n(ccc1=O)N([C@@H]1c3ccccc3SCc3c1ccc(F)c3F)[C@@H]1COCCN1C2=O [baloxavir marboxil],baloxavir marboxil in plasma,"[2]; after oral baloxavir marboxil, data not shown",undetectable in almost all infected mice
same,"virus titres declined compared with oseltamivir phosphate 5 or 50 eq mg/kg, q12h",[4]; [19],2 log10 TCID50/mL
same,virus titres declined compared with vehicle,[4]; [19],> 3 log10 TCID50/mL
same,virus titres compared with the clinically equivalent or higher dose of oseltamivir phosphate,"[4]; mouse, in vivo, po, 1.5 mg/kg",significantly reduced virus titres
same,Lung virus titres versus each NAI or favipiravir,"[4]; mouse, in vivo, po, 5 mg/kg",significantly lower
same,decrease in virus titre compared with oseltamivir phosphate at 5 eq mg/kg,[4]; oral 15 mg/kg twice daily,2.64 log10 TCID50/mL
same,decrease in virus titre compared with oseltamivir phosphate at 5 eq mg/kg,[9],0.97 log10 TCID50/mL
same,decrease in virus titre compared with oseltamivir phosphate at 5 eq mg/kg,[10],2.16 log10 TCID50/mL
same,greater viral load reduction than after oseltamivir phosphate,[11]; [20],2.0 log10 TCID50/mL
same,greater viral load reduction than after placebo,[11]; [20],3.5 log10 TCID50/mL
same,Symptom resolution,[11]; type A virus infections,"faster with baloxavir marboxil than placebo, but not oseltamivir phosphate"
same,clearance of virus from the respiratory organs,[12],did not clear the virus from the respiratory organs
same,virus titre reduction in mice infected with the H1N1pdm09 strain,[13],≥ 100 fold
"CCOC(=O)C1=C[C@@H](OC(CC)CC)[C@H](NC(C)=O)[C@@H](N)C1 [oseltamivir phosphate, reference compound]",reduction in virus titres compared with vehicle,"[4]; mouse, in vivo",0.5–1 log10
